The source of these data is ChEMBL document CHEMBL3774351, “Three stories on Eph kinase inhibitors: From in silico discovery to in vivo validation” (Eur J Med Chem, 2016).

By IC50 is commonly meant the concentration needed to halve the response being measured. The half-life is the time in which the quantity being followed falls by half. By inhibition in vivo is commonly meant the change of the read-out against control, counted positive when it falls. Broadly, the inhibition is the relative decrease from the control value, in per cent.

In one data set the target is T1, Ephrin type-B receptor 4 (Homo sapiens, UniProt P54760).
T1 sequence (P54760 whole entry): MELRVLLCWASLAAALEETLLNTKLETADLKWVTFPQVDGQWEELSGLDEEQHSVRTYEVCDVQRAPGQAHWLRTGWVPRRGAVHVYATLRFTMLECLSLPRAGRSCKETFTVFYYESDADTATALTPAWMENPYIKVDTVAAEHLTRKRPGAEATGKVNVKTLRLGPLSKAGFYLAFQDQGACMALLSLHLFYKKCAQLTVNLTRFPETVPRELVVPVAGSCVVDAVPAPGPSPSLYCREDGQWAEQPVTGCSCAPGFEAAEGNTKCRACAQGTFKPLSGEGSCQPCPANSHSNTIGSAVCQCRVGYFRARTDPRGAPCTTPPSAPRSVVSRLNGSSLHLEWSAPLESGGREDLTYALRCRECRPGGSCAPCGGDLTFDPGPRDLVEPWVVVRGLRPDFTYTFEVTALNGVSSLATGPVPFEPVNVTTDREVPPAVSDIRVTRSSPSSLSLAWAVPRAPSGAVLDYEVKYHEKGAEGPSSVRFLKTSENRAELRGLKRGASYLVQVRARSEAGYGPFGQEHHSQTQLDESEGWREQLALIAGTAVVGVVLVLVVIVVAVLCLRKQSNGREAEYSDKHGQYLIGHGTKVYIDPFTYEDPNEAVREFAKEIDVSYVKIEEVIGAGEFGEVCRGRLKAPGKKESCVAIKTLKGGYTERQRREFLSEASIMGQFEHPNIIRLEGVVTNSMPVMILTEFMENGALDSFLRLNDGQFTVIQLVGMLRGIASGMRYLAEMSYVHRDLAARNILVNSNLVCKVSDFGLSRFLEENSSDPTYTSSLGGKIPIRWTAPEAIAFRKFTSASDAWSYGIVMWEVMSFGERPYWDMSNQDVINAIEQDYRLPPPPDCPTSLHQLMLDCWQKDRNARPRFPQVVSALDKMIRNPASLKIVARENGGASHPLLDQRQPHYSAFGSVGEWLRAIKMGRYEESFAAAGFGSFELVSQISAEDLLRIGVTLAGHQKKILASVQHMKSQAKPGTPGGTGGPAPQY
Kind of data set: Inhibition of N-terminal GST-fused His6-tagged human recombinant EphB4. The gist of the method:
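EphB4 FRET enzymatic assay measuring inhibition of phosphorylation of a synthetic substrate, with ATP at Km.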

Data set [1] is described as follows: Half life in human liver microsomes at 0.1 uM up to 60 mins by HPLC-MS/MS analysis. In general terms: Liver microsomes are vesicles of endoplasmic reticulum, rich in cytochrome P450 enzymes.
Data set [2] relates to Mus musculus. Kind of data set: AUClast in CD-1 (ICR) mouse at 1 mg/kg, iv. Type of data set: ADME, organism-based. Set-up: dose 1 mg/kg, route intravenous, time 0 - last. Conditions: in vivo.
In a further data set the test system is MDA-MB-231. Kind of data set: Antitumor activity against human MDA-MB-231 cells xenografted in nude mouse assessed as tumor growth inhibition at 50 mg/kg, bid administered for 21 days relative to control. Type of data set: functional. To be noted: MDA-MB-231, 504 h. The gist of the method: (§1)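 MDA-MB-231 xenografts in nude mice, treatment started at median tumor volume 108 mm3. Oral gavage of 50 mg/kg twice daily (100 mg/kg/day) for 21 days versus vehicle cohort, 9 animals per cohort. Median tumor volume followed over time. Mean body weight monitored through the treatment period.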
(In general: Xenograft models place foreign cells or tissue in a host animal.)

Data set [3] relates to Mus musculus. Kind of data set: Toxicity in nude mouse xenografted with human MDA-MB-231 cells assessed as reduction in body weight at 50 mg/kg, bid administered for 21 days measured during the treatment period. Type of data set: organism-based. Set-up: scale not given: the % may be the effect or the level left. Conditions: in vivo, 504 h. Put shortly:
as §1

The subject of data set [4] is HUVEC. Kind of data set: Antiangiogenic activity in HUVEC assessed as inhibition of VEGF-A-induced angiogenic sprouting by spheroid-based sprouting assay. To be noted: Homo sapiens.
Data set [5] relates to HUVEC. Kind of data set: Antiangiogenic activity in HUVEC assessed as reduction in number of loops after 15 hrs by matrigel assay. Type of data set: functional, cell-based. To be noted: Homo sapiens. The gist of the method:
(§2)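 HUVEC seeded on Matrigel and incubated with compound for 15 h. Tube length, total branching points and total loops quantified against untreated control cells. Dose-response curves used to derive IC50 for each read-out. Measurements done at least in triplicate, SEM shown.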

The test system of data set [6] is HUVEC. Kind of data set: Antiangiogenic activity in HUVEC assessed as reduction in branching points after 15 hrs by matrigel assay. Type of data set: functional, cell-based. Conditions: Homo sapiens. The gist of the method:
as §2

Data set [7] has as its system HUVEC. Kind of data set: Antiangiogenic activity in HUVEC assessed as reduction in branching points at 1 uM after 15 hrs by matrigel assay. Format: functional. To be noted: Homo sapiens.
Data set [8] relates to HUVEC. Kind of data set: Antiangiogenic activity in HUVEC assessed as reduction in number of loops at 1 uM after 15 hrs by matrigel assay. Format: functional. Conditions: Homo sapiens.
Data set [9] concerns HUVEC. Kind of data set: Antiangiogenic activity in HUVEC assessed as reduction in tube length after 15 hrs by matrigel assay. Format: functional, cell-based. Conditions: Homo sapiens. The gist of the method:
as §2

Take `COc1cccc(-n2c(N)c(C(N)=O)c3nc4ccccc4nc32)c1`: the half-maximal inhibitory concentration (IC50) at Ephrin type-B receptor 4 was 300 nM.
Consider `CC(C)NCC(O)COc1cccc2ccccc12` (stereo unspecified) [PROPRANOLOL], for which the half-life at 1 h, 0.1 µM in data set [1] was > 1 h.
On to `Cc1ccc(O)cc1-n1c(N)c(C(N)=O)c2nc3ccccc3nc21`, for which the AUClast in the data set on Mus musculus [2] was determined as 39 ng·h/mL. In the data set with MDA-MB-231, the inhibition in vivo at 50 mg/kg was 80%. For the same molecule, the Activity result in the data set with Mus musculus [3] is on record as “<= 16%”. Also, the IC50 in the data set on HUVEC [4] came to 1500 nM.
As to `COc1ccccc1-n1c(-c2ccc(O)cc2C)cn2c3c(=O)[nH]c(=O)n(C)c3nc12`, the IC50 with HUVEC [5] was determined as 71 nM; with HUVEC [6], 191 nM; in the data set on HUVEC [9] it was 1700 nM. In addition, the figures for the inhibition at 1 µM in the data set with HUVEC [7] and with HUVEC [8] were 87% and 97%, respectively.
